# Laboratory results taken from publication PMC7078523 (Saudi Pharmaceutical Journal : SPJ, 2020).
# Columns and labels:
# [1] = cited from earlier work
# [2] = Phase solubility study of GRI with β-CD, NS2 and NS3; type: physicochemical; conditions: distilled water
# In-vitro release study = type: physicochemical
# In-vivo bioavailability = assay: In-vivo bioavailability; design: species or system rats; conditions: male, albino, rat, plasma, po, 15 mg/kg
# Procedure, shortened: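 Fasted male albino rats (300±25 g), 7 per group, single oral 15 mg/kg as 1 ml aqueous suspension by feeding tube with 10 ml water. Orbital sinus blood into heparin at 0–48 h; plasma stored at -80 °C. Acetonitrile protein precipitation, propranolol internal standard, LC-MS/MS over 10–6000 ng/mL. Non-compartmental parameters per rat; AUC0-48 by log-linear trapezoidal rule, kel from terminal slope, t1/2 = 0.693/kel.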
solubility [2] [µM],"GRI cumulative percent released/dissolved after 2 hrs (In-vitro release study; 0.1 N HCl (pH 1.2), 37 °C, 50 rpm) [%]",GRI cumulative percent released/dissolved after 7 h (In-vitro release study; 2 h 0.1 N HCl then 5 hrs phosphate buffer pH 7.4) [%],Dissolution efficiency (%D.E.) (In-vitro release study; after 7 hrs) [%],Best fitted release kinetics model (In-vitro release study; highest correlation coefficient (R^2)),AUC(0-t) (In-vivo bioavailability) [ng·h/mL],Cmax (In-vivo bioavailability) [ng/mL],Tmax (In-vivo bioavailability) [h],half-life (In-vivo bioavailability) [h],k el (In-vivo bioavailability) [s⁻¹],Compound,"Aqueous solubility ([1]; physiological pH, ref Swaminathan et al., 2007)","Biopharmaceutics Classification System (BCS) class ([1]; ref Amidon et al., 1995)","log P (octanol/water) ([1]; ref Arida et al., 2007)"
,,,,,,,,,,CCC(C)n1ncn(-c2ccc(N3CCN(c4ccc(OCC5COC(Cn6cncn6)(c6ccc(Cl)cc6Cl)O5)cc4)CC3)cc2)c1=O (stereo not shown) [itraconazole],about 1 ng mL^−1,,
~35,21.81 ± 0.07,27.43 ± 0.32,23.87,Higuchi release kinetics model,22500,1810,2,20,1.03e-05,"COC1=CC(=O)C[C@@H](C)[C@]12Oc1c(Cl)c(OC)cc(OC)c1C2=O [GRI, Griseofulvin]",,class II,2.15
